Key:
[1] = target: Proto-oncogene tyrosine-protein kinase Src (Homo sapiens) (UniProt P12931); assay: Inhibition of SRC at 10 uM incubated for 60 mins using poly(Glu,Tyr)4:1 substrate and 10 uM ATP by ELISA
Method in brief: (§1)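 ELISA with Poly(Glu,Tyr)4:1 (20 μg/mL) precoated as substrate and 10 μM ATP, in 50 mM HEPES pH 7.4, 20 mM MgCl2, 0.1 mM MnCl2, 0.2 mM Na3VO4, 1 mM DTT. Compound was tested at 10 μM, in duplicate. Kinase reaction ran 60 min at 37 °C. Phosphotyrosine was detected with PY99 and HRP anti-mouse IgG, developed with o-phenylenediamine/H2O2, stopped with H2SO4 and read at 492 nm. Inhibition = [1 − A492 treated/A492 control] × 100%. References: lapatinib (ErbB2) and PP2 (Src), each at 10 μM.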

[2] = system: HEY; assay: Cytotoxicity against human HEY cells incubated for 72 hrs by MTT assay; type: functional, cell-based
[3] = system: MCF7; assay: Cytotoxicity against human MCF7 cells incubated for 72 hrs by MTT assay; type: functional, cell-based; settings: MCF7, 72 h
Method in brief: (§2)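 Cells were kept in DMEM (MDA-MB-435, MCF7, LNCaP) or RPMI (HT29, HCT116) with 10% heat-inactivated FBS and 2 mM L-glutamine, subconfluent and in exponential growth. They were seeded, allowed to adhere overnight, then exposed continuously to compound (10 mM DMSO stock) for 72 h. MTT was added to 0.3 mg/mL final for 3–4 h at 37 °C, formazan was dissolved in DMSO, and absorbance was read at 570 nm. Runs were in triplicate; IC50 came from log concentration versus percent cell kill.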

[4] = system: SK-BR-3; assay: Cytotoxicity against human SKBR3 cells incubated for 72 hrs by MTT assay; type: functional, cell-based; settings: SK-BR-3, 72 h
[5] = system: HCT-116; assay: Cytotoxicity against p53 expressing human HCT116 cells incubated for 72 hrs by MTT assay; type: functional, cell-based; settings: HCT-116, 72 h; method in brief: as §2
[6] = system: MDA-MB-435; assay: Cytotoxicity against human MDA-MB-435 cells incubated for 72 hrs by MTT assay; type: functional, cell-based; settings: MDA-MB-435, 72 h; method in brief: as §2
[7] = system: LNCaP; assay: Cytotoxicity against human LNCAP cells incubated for 72 hrs by MTT assay; type: functional, cell-based; method in brief: as §2
[8] = system: HT-29; assay: Cytotoxicity against human HT-29 cells incubated for 72 hrs by MTT assay; type: functional, cell-based; settings: HT-29, 72 h; method in brief: as §2
[9] = system: HCT-116; assay: Cytotoxicity against p53 deficient human HCT116 cells incubated for 72 hrs by MTT assay; type: functional, cell-based; settings: HCT-116, 72 h; method in brief: as §2
[10] = target: T1, Human immunodeficiency virus type 1 integrase (Human immunodeficiency virus 1, UniProt Q7ZJM1); assay: Inhibition of HIV1 integrase strand transfer activity using [32P]-labeled linear oligonucleotide substrate
T1 sequence (Q7ZJM1 whole entry): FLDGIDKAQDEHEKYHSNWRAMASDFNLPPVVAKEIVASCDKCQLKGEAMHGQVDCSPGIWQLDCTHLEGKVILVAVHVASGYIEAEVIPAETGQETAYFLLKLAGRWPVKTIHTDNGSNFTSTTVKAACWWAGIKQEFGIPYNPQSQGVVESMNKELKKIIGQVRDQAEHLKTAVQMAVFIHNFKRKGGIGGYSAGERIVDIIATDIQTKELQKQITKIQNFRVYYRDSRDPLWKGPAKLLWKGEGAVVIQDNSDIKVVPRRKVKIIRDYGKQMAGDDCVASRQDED

[11] = target: T1, Human immunodeficiency virus type 1 integrase; assay: Inhibition of HIV1 integrase 3'-processing activity using [32P]-labeled linear oligonucleotide substrate
[12] = target: Receptor tyrosine-protein kinase erbB-2 (Homo sapiens) (UniProt P04626); assay: Inhibition of ErbB2 at 10 uM incubated for 60 mins using poly(Glu,Tyr)4:1 substrate and 10 uM ATP by ELISA; method in brief: as §1
Chain of Receptor tyrosine-protein kinase erbB-2 (Homo sapiens) (P04626 whole entry): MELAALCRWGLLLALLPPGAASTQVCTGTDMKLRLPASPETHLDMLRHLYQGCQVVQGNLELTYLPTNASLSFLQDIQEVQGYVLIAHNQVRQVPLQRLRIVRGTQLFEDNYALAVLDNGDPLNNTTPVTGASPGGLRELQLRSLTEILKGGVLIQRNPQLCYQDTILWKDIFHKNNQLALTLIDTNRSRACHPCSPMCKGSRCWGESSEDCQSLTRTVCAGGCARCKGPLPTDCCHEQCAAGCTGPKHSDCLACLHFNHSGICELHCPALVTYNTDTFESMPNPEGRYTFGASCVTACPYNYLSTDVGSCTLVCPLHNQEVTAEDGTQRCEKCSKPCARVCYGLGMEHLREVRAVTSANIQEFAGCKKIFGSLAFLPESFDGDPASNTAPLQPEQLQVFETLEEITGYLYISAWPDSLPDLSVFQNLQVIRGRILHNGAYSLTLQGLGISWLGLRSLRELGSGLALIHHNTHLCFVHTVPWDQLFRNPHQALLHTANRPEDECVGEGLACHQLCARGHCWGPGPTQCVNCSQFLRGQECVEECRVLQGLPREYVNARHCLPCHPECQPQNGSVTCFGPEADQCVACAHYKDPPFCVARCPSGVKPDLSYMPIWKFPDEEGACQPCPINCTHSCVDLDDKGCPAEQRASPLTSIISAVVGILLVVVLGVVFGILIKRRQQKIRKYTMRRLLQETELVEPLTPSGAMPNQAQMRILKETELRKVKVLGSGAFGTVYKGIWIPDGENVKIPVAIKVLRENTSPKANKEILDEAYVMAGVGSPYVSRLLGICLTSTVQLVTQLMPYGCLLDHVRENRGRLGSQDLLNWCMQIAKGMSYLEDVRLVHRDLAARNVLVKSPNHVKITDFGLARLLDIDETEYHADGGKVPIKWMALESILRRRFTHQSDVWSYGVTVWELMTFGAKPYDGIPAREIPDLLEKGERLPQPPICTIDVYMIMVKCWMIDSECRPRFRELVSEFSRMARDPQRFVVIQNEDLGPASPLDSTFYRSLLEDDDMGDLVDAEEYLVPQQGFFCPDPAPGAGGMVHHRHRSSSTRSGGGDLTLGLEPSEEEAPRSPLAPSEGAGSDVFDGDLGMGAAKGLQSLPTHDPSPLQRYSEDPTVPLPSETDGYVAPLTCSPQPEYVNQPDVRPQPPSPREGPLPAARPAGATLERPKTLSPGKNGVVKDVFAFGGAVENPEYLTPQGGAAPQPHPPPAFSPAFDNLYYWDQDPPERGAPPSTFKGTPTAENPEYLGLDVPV

Chain of Proto-oncogene tyrosine-protein kinase Src (Homo sapiens) (P12931 2-536 limits assumed): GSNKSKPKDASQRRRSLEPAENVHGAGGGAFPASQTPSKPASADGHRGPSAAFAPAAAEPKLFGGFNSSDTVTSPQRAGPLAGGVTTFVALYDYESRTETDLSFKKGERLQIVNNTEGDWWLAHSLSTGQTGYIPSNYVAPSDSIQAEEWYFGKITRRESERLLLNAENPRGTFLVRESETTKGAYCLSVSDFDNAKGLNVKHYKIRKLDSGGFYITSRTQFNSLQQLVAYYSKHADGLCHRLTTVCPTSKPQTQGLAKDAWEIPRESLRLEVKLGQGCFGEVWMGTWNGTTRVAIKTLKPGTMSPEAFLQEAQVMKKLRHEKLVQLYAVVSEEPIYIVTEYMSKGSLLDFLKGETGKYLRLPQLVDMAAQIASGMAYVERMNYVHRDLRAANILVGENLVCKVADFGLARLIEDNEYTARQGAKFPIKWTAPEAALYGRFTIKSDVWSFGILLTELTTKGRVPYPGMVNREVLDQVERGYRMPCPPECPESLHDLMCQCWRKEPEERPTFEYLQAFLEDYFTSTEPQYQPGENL

## CC(C)(C)n1nc(-c2ccc(Cl)cc2)c2c(N)ncnc21
[1]
  inhibition: 94%

## N[C@H]1CC[C@H](Nc2c(C(=O)NC3CCCCC3)nc(Br)c3cccnc23)CC1
[2]
  IC50: 5.2 µM
[3]
  IC50: 5.2 µM
[4]
  IC50: 4.2 µM
[5]
  IC50: > 10 µM
[6]
  IC50: > 10 µM

## N[C@H]1CC[C@H](Nc2c(C(=O)NCc3ccc(Oc4ccccc4)cc3)nc(Br)c3cccnc23)CC1
[2]
  IC50: 9 µM
[3]
  IC50: 7.9 µM
[6]
  IC50: 4 µM

## COC(=O)CNc1c(C(=O)NCc2ccc(F)cc2)nc(Br)c2cccnc12
[7]
  IC50: 5 µM
[8]
  IC50: > 10 µM
[3]
  IC50: > 10 µM
[4]
  IC50: 1 µM
[5]
  IC50: > 10 µM
[9]
  IC50: > 10 µM
[6]
  IC50: 10 µM

## NCCNc1c(C(=O)NCc2ccc(F)cc2)nc(Br)c2cccnc12
[3]
  IC50: 6 µM
[5]
  IC50: > 20 µM
[9]
  IC50: > 20 µM
[6]
  IC50: 12 µM
[10]
  IC50: > 100 µM
[11]
  IC50: > 100 µM

## CC(C)(C)OC(=O)N1CCC(Nc2c(C(=O)NCc3ccc(F)cc3)nc(Br)c3cccnc23)CC1
[7]
  IC50: > 10 µM
[8]
  IC50: > 10 µM
[3]
  IC50: > 10 µM
[4]
  IC50: 1 µM
[5]
  IC50: > 10 µM
[9]
  IC50: 9 µM
[6]
  IC50: 20 µM

## N[C@H]1CC[C@H](Nc2c(C(=O)NCc3ccccc3)nc(Br)c3cccnc23)CC1
[12]
  inhibition: 0%
[2]
  IC50: 8 µM
[4]
  IC50: 8 µM
[5]
  IC50: 7 µM
[6]
  IC50: 7 µM

## N[C@H]1CC[C@H](Nc2c(C(=O)Nc3ccccc3)nc(Br)c3cccnc23)CC1
[12]
  inhibition: 0%
[2]
  IC50: 1 µM
[4]
  IC50: 2 µM
[5]
  IC50: 2 µM
[6]
  IC50: 1 µM

## N[C@H]1CC[C@H](Nc2c(C(=O)NCc3ccc(F)cc3)nc(N3CCCCC3)c3cccnc23)CC1
[3]
  IC50: 5 µM
[4]
  IC50: > 10 µM
[5]
  IC50: 8 µM
[9]
  IC50: 8.5 µM
[6]
  IC50: 5 µM

## Nc1cccc(Nc2c(C(=O)NCc3ccc(F)cc3)nc(Br)c3cccnc23)c1
[7]
  IC50: 8 µM
[8]
  IC50: > 10 µM
[3]
  IC50: 8 µM
[4]
  IC50: > 10 µM
[5]
  IC50: > 10 µM
[9]
  IC50: > 10 µM
[6]
  IC50: 8 µM

## CNc1c(C(=O)NCc2ccc(F)cc2)nc(Br)c2cccnc12
[5]
  IC50: > 20 µM
[9]
  IC50: > 20 µM
[6]
  IC50: > 20 µM
[10]
  IC50: > 100 µM
[11]
  IC50: > 100 µM

## N[C@H]1CC[C@H](Nc2c(C(=O)NCc3cccc(C(F)(F)F)c3)nc(Br)c3cccnc23)CC1
[2]
  IC50: 12 µM
[3]
  IC50: 15 µM
[6]
  IC50: 4.2 µM

## CC(C)(C)OC(=O)N1CCN(c2c(C(=O)NCc3ccc(F)cc3)nc(Br)c3cccnc23)CC1
[7]
  IC50: > 10 µM
[8]
  IC50: > 10 µM
[3]
  IC50: > 10 µM
[4]
  IC50: 3 µM
[5]
  IC50: > 10 µM
[9]
  IC50: > 10 µM
[6]
  IC50: 10 µM

## COC(=O)c1nc(Br)c2cccnc2c1N[C@H]1CC[C@H](N)CC1
[2]
  IC50: > 20 µM
[3]
  IC50: > 20 µM
[6]
  IC50: > 20 µM

## C[C@H](NC(=O)c1nc(Br)c2cccnc2c1N[C@H]1CC[C@H](N)CC1)c1ccc(F)cc1
[2]
  IC50: > 10 µM
[4]
  IC50: 9 µM
[5]
  IC50: > 10 µM
[6]
  IC50: > 10 µM

## N[C@H]1CC[C@H](Nc2c(C(=O)NCc3ccco3)nc(Br)c3cccnc23)CC1
[2]
  IC50: > 10 µM
[4]
  IC50: 10 µM
[5]
  IC50: > 10 µM
[6]
  IC50: > 10 µM

## O=C(NCc1ccc(F)cc1)c1nc(Br)c2cccnc2c1NCc1ccccc1
[5]
  IC50: > 20 µM
[9]
  IC50: > 20 µM
[6]
  IC50: > 20 µM
[10]
  IC50: > 100 µM
[11]
  IC50: > 100 µM

## N[C@H]1CC[C@H](Nc2c(C(=O)NCc3cccs3)nc(Br)c3cccnc23)CC1
[2]
  IC50: 11 µM
[3]
  IC50: 7.3 µM
[6]
  IC50: 4.1 µM

## N[C@H]1CC[C@H](Nc2c(C(=O)NCc3ccccn3)nc(Br)c3cccnc23)CC1
[2]
  IC50: > 20 µM
[3]
  IC50: 15 µM
[6]
  IC50: 4 µM

## CN(C)c1ccc(CNC(=O)c2nc(Br)c3cccnc3c2N[C@H]2CC[C@H](N)CC2)cc1
[2]
  IC50: 5.3 µM
[3]
  IC50: 5 µM
[6]
  IC50: 4 µM

## C[C@@H](Nc1c(C(=O)NCc2ccc(F)cc2)nc(Br)c2cccnc12)c1ccccc1
[5]
  IC50: > 20 µM
[9]
  IC50: > 20 µM
[6]
  IC50: > 20 µM
[10]
  IC50: > 111 µM
[11]
  IC50: > 111 µM

## C[C@H](Nc1c(C(=O)NCc2ccc(F)cc2)nc(Br)c2cccnc12)c1ccccc1
[5]
  IC50: > 20 µM
[9]
  IC50: > 20 µM
[6]
  IC50: > 20 µM
[10]
  IC50: > 111 µM
[11]
  IC50: > 111 µM

## N[C@H]1CC[C@H](NC(=O)c2nc(Br)c3cccnc3c2NCc2ccc(F)cc2)CC1
[1]
  inhibition: 0%
[12]
  inhibition: 3%
[2]
  IC50: 7.1 µM
[4]
  IC50: 2.8 µM
[5]
  IC50: 6.4 µM
[6]
  IC50: 6.6 µM

## CNCCCNc1c(C(=O)NCc2ccc(F)cc2)nc(Br)c2cccnc12
[7]
  IC50: 8 µM
[8]
  IC50: > 10 µM
[3]
  IC50: > 10 µM
[4]
  IC50: 1 µM
[5]
  IC50: 9 µM
[9]
  IC50: > 10 µM
[6]
  IC50: 11 µM

## O=C(NCc1ccc(F)cc1)c1nc(Br)c2cccnc2c1NCc1ccc(F)cc1
[5]
  IC50: > 20 µM
[9]
  IC50: > 20 µM
[6]
  IC50: > 20 µM
[10]
  IC50: > 100 µM
[11]
  IC50: > 100 µM

## N[C@H]1CC[C@H](Nc2c(C(=O)NCc3ccc4c(c3)OCO4)nc(Br)c3cccnc23)CC1
[12]
  inhibition: 0%
[2]
  IC50: 4 µM
[4]
  IC50: 6 µM
[5]
  IC50: 7 µM
[6]
  IC50: 7 µM

## N[C@H]1CC[C@H](Nc2c(C(=O)NCCc3ccccc3)nc(Br)c3cccnc23)CC1
[12]
  inhibition: 0%
[2]
  IC50: 6 µM
[4]
  IC50: 7 µM
[5]
  IC50: 8.8 µM
[6]
  IC50: 8 µM

## CS(=O)(=O)CCNCc1ccc(-c2ccc3ncnc(Nc4ccc(OCc5cccc(F)c5)c(Cl)c4)c3c2)o1
[12]
  inhibition: 92%

## N[C@H]1CC[C@H](Nc2c(C(=O)NCc3ccc(F)cc3)nc(N3CCCCS3(=O)=O)c3cccnc23)CC1
[7]
  IC50: 8 µM
[8]
  IC50: > 10 µM
[3]
  IC50: 13 µM
[4]
  IC50: 8.5 µM
[5]
  IC50: > 10 µM
[9]
  IC50: > 10 µM
[6]
  IC50: 5 µM

## O=C(NCCCNc1c(C(=O)NCc2ccc(F)cc2)nc(Br)c2cccnc12)c1ccccc1
[7]
  IC50: > 10 µM
[8]
  IC50: > 10 µM
[3]
  IC50: 2 µM
[4]
  IC50: 1 µM
[5]
  IC50: > 10 µM
[9]
  IC50: > 10 µM
[6]
  IC50: > 20 µM

## O=C(NCc1ccc(F)cc1)c1nc(Br)c2cccnc2c1NCCCNc1c(C(=O)NCc2ccc(F)cc2)nc(Br)c2cccnc12
[5]
  IC50: > 20 µM
[9]
  IC50: > 20 µM
[6]
  IC50: > 20 µM
[10]
  IC50: > 100 µM
[11]
  IC50: > 100 µM

## COc1cccc(CNC(=O)c2nc(Br)c3cccnc3c2N[C@H]2CC[C@H](N)CC2)c1
[12]
  inhibition: 0%
[2]
  IC50: 7 µM
[4]
  IC50: 6 µM
[5]
  IC50: 6 µM
[6]
  IC50: 7 µM

Source: ChEMBL document CHEMBL2176962, “Repositioning HIV-1 integrase inhibitors for cancer therapeutics: 1,6-naphthyridine-7-carboxamide as a promising scaffold with drug-like properties” (J Med Chem, 2012)
